Results from ChEMBL document CHEMBL1137246, “Horseradish peroxidase inhibition and antioxidant activity of ebselen and related organoselenium compounds” (Bioorg Med Chem Lett, 2006).
Active and inactive are the calls of the source. The rule behind the calls is not given here.

How the values were obtained:
[1] = Effect on gamma irradiation-induced TBARS formation in liposomes at 50 uM; type: functional
Method in brief: (§1)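 Liposomal suspensions, N2O/O2-purged, pH 7.4 phosphate buffer, exposed to a constant 280 Gy γ-dose (Fricke dosimetry). Peroxidation followed as TBARS with compound at 0.025–0.150 mM. IC50 is the concentration giving 50% inhibition of lipid peroxidation.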

[2] = Antioxidant activity assessed by singlet oxygen quenching ability at 1mM; type: functional
[3] = Inhibition of horseradish peroxidase by spectrophotometric method; parameters: species or system Armoracia rusticana
Method in brief: (§2)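 HRP (70 nM) with ABTS2- as substrate, with or without selenium compound at 0.06–0.1 mM. Reaction started by adding H2O2. Initial rates taken from the absorbance change at 645 nm (ABTS radical cation). Activity without compound set to 100%.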

[4] = Inhibition of gamma radiation-induced lipid peroxidation in liposomes at 200 uM; type: functional
Armoracia rusticana = experiment: Inhibition of horseradish peroxidase at 100 uM; method in brief: as §2
[5] = Antioxidant activity assessed by singlet oxygen quenching ability; type: functional
[6] = Glutathione peroxidase activity assessed by GSH-GSSG coupled assay; type: functional
Method in brief: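 GPx-like activity measured by GSH–GSSG coupled assay: glutathione reductase 0.3 U/ml, NADPH 0.25 mM, GSH 0.5–6 mM, compound 0.025 mM (in methanol, 2% in buffer), H2O2 1 mM substrate. NADPH loss at 340 nm fitted to an exponential; initial rates from ε 6220 M-1 cm-1, corrected for uncatalysed H2O2–GSH reaction. Km and Vmax from Lineweaver–Burk plots.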

[7] = Inhibition of gamma radiation-induced lipid peroxidation in liposomes; type: functional; method in brief: as §1

| Compound | Activity ([1]; Liposome) | Activity [2] | IC50 [3] [µM] | inhibition [4] [%] | inhibition (Armoracia rusticana) [%] | Activity [5] | Km [6] [mM] | IC50 [7] [µM] | Activity [1] |
| --- | --- | --- | --- | --- | --- | --- | --- | --- | --- |
| O=C(Nc1ccccc1)c1ccccc1[Se][Se]c1ccccc1C(=O)Nc1ccccc1 [EBSELEN DISELENIDE] | Active | inactive | 50 | 19 |  |  |  |  |  |
| C[Se]c1ccccc1C(=O)Nc1ccccc1 | Active |  | > 100 |  | 25.5 | Active | 5.25 | 100 |  |
| O=C(Nc1ccccc1)c1ccccc1[Se]Cc1ccccc1 | Active |  | > 100 |  | 33.1 | Active | 2.2 | 75 |  |
| O=C(Nc1ccccc1)c1ccccc1[Te][Te]c1ccccc1C(=O)Nc1ccccc1 [EBSELEN DITELLURIDE] | Active |  | 17.3 |  |  | Active | 2.3 | 175 |  |
| O=c1c2ccccc2[se]n1-c1ccccc1 [EBSELEN] |  |  | 16.9 |  |  | Active | 13.2 | 25 | Active |
